# In the library only some 2.3% were active in any assay of this set; here they are far more common.
# TRPC4 PAM – TRPC4 (mouse) allosteric potentiation. Q9QUQ5. HEK293 TRPC4beta/mu-opioid, DAMGO EC20, Fluo-4 Ca2+ flux; active compounds read high. B-score at 10 µM. hit rate 0.42% among 310,000;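 active = B-score of calcium response area above 5 SD of library B-scores, with initial fluorescence ratio within 5 SD of library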;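 also: B-score of integrated fluorescence ratio over time as area under calcium response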
# TRPC4 inh – blocks the mouse TRPC4 cation channel. Q9QUQ5. AID 2247. hit rate 0.39% among 300,000. HEK293 TRPC4beta/mu-opioid, DAMGO-evoked Fluo4 calcium flux; active compounds read low. B-score at 10 µM;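 active = B-score over 3 SD under the library average, no early fluorescence shift, positive overall ratio signal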
#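 Material: HEK293 cells with stable TRPC4beta plus mu-opioid receptor expression; probe or stimulus: DAMGO in two steps, submaximal then maximal; technique: Fluo4 calcium fluorescence by kinetic imaging, 5 s 1 Hz baseline; measure: integrated fluorescence ratio relative to baseline, converted to per-well B score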
# TRPC6 act – activators of mouse TRPC6 channel | Q61143 | HEK293-TRPC6 membrane potential dye fluorescence; active compounds read high | B-score at 10 µM | hit rate 0.13% among 310,000;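 active = B-score of the integrated fluorescence ratio above library mean plus 3 SD, and starting fluorescence ratio within library mean plus 5 SD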;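 also: higher score means more depolarization so channel activation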
# Target sequence (Q61143 whole entry, looked up): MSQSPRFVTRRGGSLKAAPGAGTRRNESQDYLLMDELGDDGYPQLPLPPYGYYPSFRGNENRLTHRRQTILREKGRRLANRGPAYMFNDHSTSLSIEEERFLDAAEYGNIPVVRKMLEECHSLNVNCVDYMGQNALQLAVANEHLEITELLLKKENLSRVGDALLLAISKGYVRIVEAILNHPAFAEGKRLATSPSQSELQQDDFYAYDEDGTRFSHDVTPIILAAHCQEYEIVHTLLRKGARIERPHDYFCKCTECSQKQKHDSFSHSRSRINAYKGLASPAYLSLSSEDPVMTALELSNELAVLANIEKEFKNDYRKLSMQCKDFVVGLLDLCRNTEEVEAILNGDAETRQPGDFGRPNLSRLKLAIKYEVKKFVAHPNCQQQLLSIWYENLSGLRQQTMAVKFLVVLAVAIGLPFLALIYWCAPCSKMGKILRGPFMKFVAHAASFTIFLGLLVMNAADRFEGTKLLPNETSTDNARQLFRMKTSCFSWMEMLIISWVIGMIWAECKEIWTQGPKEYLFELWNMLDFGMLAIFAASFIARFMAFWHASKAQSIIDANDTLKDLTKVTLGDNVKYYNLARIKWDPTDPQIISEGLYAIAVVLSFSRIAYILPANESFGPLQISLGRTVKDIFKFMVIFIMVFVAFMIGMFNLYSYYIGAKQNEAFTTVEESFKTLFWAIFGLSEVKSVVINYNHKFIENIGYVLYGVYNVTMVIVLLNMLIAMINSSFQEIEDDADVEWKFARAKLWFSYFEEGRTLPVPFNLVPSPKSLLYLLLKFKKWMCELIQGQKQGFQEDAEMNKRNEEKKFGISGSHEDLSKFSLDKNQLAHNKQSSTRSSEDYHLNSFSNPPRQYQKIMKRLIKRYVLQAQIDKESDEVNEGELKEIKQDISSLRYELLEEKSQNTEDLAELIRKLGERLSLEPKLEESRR
# TRPC4 agonist – TRPC4 (mouse) channel activation. Q9QUQ5. AID 2237. B-score at 10 µM. HEK293 TRPC4beta/mu-opioid, Fluo4 calcium fluorescence; active compounds read high. hit rate 0.49% among 310,000;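 active = B-score above 5 SD of library B-scores, and initial fluorescence ratio not above library mean plus 5 SD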;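 also: positive B-score marks a calcium rise read as TRPC4 activation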
#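 System – HEK293 cells stably co-expressing mouse TRPC4beta and mu-opioid receptor · Signal – Fluo4 calcium-sensitive dye fluorescence, kinetic, 1 Hz baseline · Benchmarks – buffer (low) and maximal DAMGO (high) · Read-out – B score of integrated fluorescence ratio per well · Incubation – dye loading 45 min room temperature, 110 s kinetic read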
# TRPC6 inh – mouse TRPC6 channel inhibition. HEK293-TRPC6, membrane potential dye, ACh-evoked depolarization; active compounds read low. AID 2553. hit rate 1.1% among 310,000. Q61143. B-score at 10 µM;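 active = B-score under library mean minus 3 SD, initial fluorescence not abnormally high, positive integrated signal ratio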;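 also: B-score derived from integrated fluorescence ratio over the kinetic read; more negative B-score means stronger inhibition of depolarization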
# TRPC4 spec 2 – mouse TRPC4 off-target activity of TRPC6 inhibitors, second screen. hit rate 42% among 920. shares compounds with TRPC6 inh. inhibition, % at 10 µM. HEK293 TRPC4/MOR, membrane potential dye fluorescence; channel activated by saturating DAMGO dose;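 active = compounds whose fluorescence signal differed from control wells by over 3 SD, either direction, in both duplicate plates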
# TRPC4 spec – selectivity of TRPC6 inhibitors: effect on mouse TRPC4. shares compounds with TRPC6 inh. HEK293 TRPC4/mu-opioid, membrane potential fluorescence. activity change, negative = inhibition, % at 10 µM. hit rate 61% among 920;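 active = rise or fall in signal beyond 3 SD of buffer-only wells in both replicate plates, either sign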;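 also: integrated kinetic ratio of fluorescence range over baseline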
# HEK293 MPD ctr 2-1 – parental HEK293 nonspecific activity of TRPC6 inhibitors, second screen; shares compounds with TRPC6 inh; parental HEK293 membrane potential dye fluorescence; maximal acetylcholine challenge after compound addition; signal change vs control, % at 10 µM; hit rate 31% among 920;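 active = membrane potential signal moving either way by over 3 SD of the maximum-effect control, in both duplicate plates, meaning non-specific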
# HEK293 MPD ctr-1 – parental HEK293 nonspecific activity of TRPC6 inhibitors; shares compounds with TRPC6 inh; parental HEK293 membrane potential dye fluorescence; membrane potential signal change, % at 10 µM; hit rate 60% among 920;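 active = membrane potential signal shifting up or down by more than 3 SD of buffer-only wells, on both duplicate plates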
# HEK293 MPD ctr-2 – parental HEK293 nonspecific activity of TRPC6 modulators. shares compounds with TRPC6 inh. membrane potential dye fluorescence. membrane potential signal change, % at 10 µM. hit rate 51% among 2,400. AID 488924;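 active = membrane potential signal moves up or down beyond 5 SD from buffer-only wells, on both duplicate plates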
# HEK293 MPD ctr 2-2 – second counter-screen for TRPC6 modulators: effect in parental HEK293 cells. AID 488926. inhibition, % at 10 µM. hit rate 14% among 2,400. membrane potential dye fluorescence; after compound, maximal acetylcholine stimulation. shares compounds with TRPC6 inh;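 active = membrane potential signal drops by more than 5 SD from the mean control signal, in both duplicate plates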;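 also: plate controls were acetylcholine ECmax control wells for no effect and buffer only wells for full effect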
# TRPC4/MOR mod – mouse TRPC4 off-target activity of TRPC6 modulators | shares compounds with TRPC6 inh | HEK293 TRPC4/mu-opioid, membrane potential fluorescence | percent change from control (negative = decrease, positive = increase), % at 10 µM | hit rate 69% among 2,400;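 active = membrane potential signal moved up or down beyond 5 SD of buffer control wells, in both duplicate plates, actives on both sides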;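 also: plate controls were assay buffer wells for no effect and DAMGO maximal-effect wells for full effect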
# TRPC4/MOR inh 2 – second selectivity test of TRPC6 modulators against mouse TRPC4; shares compounds with TRPC6 inh; HEK293 TRPC4/mu-opioid, membrane potential dye fluorescence; stimulated with maximal-effect DAMGO; inhibition, % at 10 µM; hit rate 55% among 2,400; AID 488928;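 active = drop in membrane potential signal beyond 5 SD of the control wells in both duplicate plates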;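 also: TRPC4 counter screen for TRPC6 hits run under conditions tuned for TRPC6 not TRPC4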
# TRPC6 block conf – mouse TRPC6 inhibitor confirmation | shares compounds with TRPC6 inh | AID 488960 | hit rate 43% among 3,300 | HEK293-TRPC6, membrane potential dye, ACh-evoked depolarization | inhibition, % at 10 µM;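 active = fluorescence ratio falls more than 5 SD below the full-stimulation control mean, in both duplicate runs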;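 also: integrated fluorescence ratio of peak minus minimum over baseline after agonist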
# TRPC6 act conf – mouse TRPC6 activator confirmation. shares compounds with TRPC6 inh. AID 488961. HEK293-TRPC6 membrane potential dye fluorescence, FDSS. hit rate 11% among 2,800. activation, % at 10 µM;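 active = ratio signal rise beyond 5 SD above unstimulated control wells' mean, seen in both duplicate runs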;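 also: plate controls were buffer EC0 wells for no effect and acetylcholine ECmax response for full effect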
# * hit, by the source's call; i = inactive; x = not tested or not shown; + = active, no number.
SMILES,TRPC4 PAM,TRPC4 inh,TRPC6 act,TRPC4 agonist,TRPC6 inh,HEK293 MPD ctr-2,HEK293 MPD ctr 2-2,TRPC4/MOR mod,TRPC4/MOR inh 2,TRPC6 block conf,TRPC6 act conf,others
CCCCn1c(=N)n(CC(O)c2ccccc2)c2ccccc21 (stereo not drawn),i,i,i,i,i,x,x,x,x,x,x,
c1ccc2c(CC3=NCCN3)cccc2c1,i,i,i,i,i,x,x,x,x,x,x,
COc1ccc(N2Cc3ccccc3C2=NC(=O)c2cncc(Br)c2)cc1,i,i,i,i,i,x,x,x,x,x,x,
O=C(NC(Nc1nc2ccc([N+](=O)[O-])cc2s1)(C(F)(F)F)C(F)(F)F)c1cccnc1,i,i,15.3*,i,-8.17*,388.5%*,93.0%*,92.0%*,59.5%*,77.0%*,88.5%*,
CCOC(=O)c1ccc(/C=C2/C=C(c3ccccc3)N(c3ccc(Cl)c(C(=O)O)c3)C2=O)cc1,i,i,36*,72*,i,+,i,377.0%*,i,i,686.0%*,
Cn1c(=O)c2c(nc(SCCN3CCOCC3)n2C)n(C)c1=O,i,i,i,i,i,x,x,x,x,x,x,
CCOC(=O)C1CCCN(Cc2c(C(=O)N3CCCCC3)nc3c(C)cccn23)C1 (stereo not drawn),i,i,i,i,i,x,x,x,x,x,x,
CNC(=O)CSCc1c(Cl)cccc1Cl,i,i,i,i,-11.4*,i,i,i,i,i,i,
Cc1cc2c(cc1S(=O)(=O)N1CCCC1)n(C)c(=O)c(=O)n2C,i,i,i,i,i,x,x,x,x,x,x,
COc1nc(C)nc2c1sc1nc3c(cc12)COC(C)(C)C3,i,i,i,i,-6.42*,i,i,-11.5%*,i,i,i,
CN(C)CCOc1nc(-c2ccccc2)nc2c1oc1ccccc12,i,i,i,45*,-8.87*,x,x,x,x,i,i,TRPC4 spec 2=62.0%*;TRPC4 spec=i;HEK293 MPD ctr 2-1=i;HEK293 MPD ctr-1=i
Cc1cc(NC(=O)CNCC(c2ccccc2)N(C)C)c([N+](=O)[O-])cc1C (stereo not drawn),i,i,i,i,-9.45*,x,x,x,x,i,i,TRPC4 spec 2=64.0%*;TRPC4 spec=-11.6%*;HEK293 MPD ctr 2-1=i;HEK293 MPD ctr-1=-151.0%*
Cc1cc(CSC(=N)N)c(CSC(=N)N)cc1C,i,i,i,130*,-6.81*,-264.5%*,58.5%*,-36.0%*,i,47.0%*,i,
CCn1nc(C)c(CNC(=O)Nc2ccccc2C(=O)OC)c1C,i,i,i,i,i,x,x,x,x,x,x,
COc1cccc(-c2nc(N3CCN(C)CC3)c3ccccc3n2)c1O,i,i,i,i,-9.91*,-217.5%*,i,-44.0%*,71.5%*,51.5%*,i,
CC(=O)N1CCCc2ccc(NS(=O)(=O)c3ccc(C)c(C)c3)cc21,i,i,i,i,i,x,x,x,x,x,x,
COc1cc(/C=N/NC(=O)Cn2nc([N+](=O)[O-])cc2C)cc(Br)c1OCc1ccccc1,i,i,i,i,-5.08*,i,i,i,i,i,i,
CCOC(=O)C1CCN(C(=O)c2cccc(S(=O)(=O)Nc3ccc(C)cc3C)c2)CC1,i,i,i,i,-5.27*,i,i,12.5%*,i,36.5%*,x,
CC[n+]1c(/C=C/Nc2ccccc2)oc2ccccc21,i,i,i,i,-7.33*,-169.0%*,76.0%*,-44.0%*,81.5%*,69.0%*,i,
CCCCCCN1C=CC(=C/C=C(\C#N)C(=O)OCC)C=C1,i,i,78.1*,61*,-9.55*,+,87.0%*,250.0%*,i,i,566.0%*,
O=C(O)c1ccc(-c2ccc(/C=c3/sc4nc5ccccc5n4c3=O)o2)cc1Cl,15*,i,32.3*,58*,i,560.0%*,i,112.5%*,i,i,82.0%*,
CC(OC(=O)CC1CCCCC1)C(=O)Nc1ccc(S(N)(=O)=O)cc1 (stereo not drawn),i,i,i,i,i,x,x,x,x,x,x,
O=C(N/N=C/c1cc(Br)cc(Br)c1O)c1cccc(S(=O)(=O)N2CCOCC2)c1,i,i,i,i,-5.72*,i,i,25.5%*,i,i,i,
CCOc1ccc2nc(C)cc(Nc3ccc4c(c3)OCCO4)c2c1,i,i,i,i,-9.84*,x,x,x,x,i,i,TRPC4 spec 2=i;TRPC4 spec=-13.3%*;HEK293 MPD ctr 2-1=i;HEK293 MPD ctr-1=-178.5%*
C/C(=N\N(c1ccccc1)c1ccccc1)c1ccc(O)cc1,i,i,i,i,i,x,x,x,x,x,x,
COc1ccc(-c2nc(CS(=O)CC(=O)NC3CCC(C)CC3)c(C)o2)cc1OC (stereo not drawn),i,i,i,i,-6.21*,i,i,13.0%*,29.0%*,71.0%*,x,
COc1ccccc1C(=O)Nc1c(C(=O)N(CCN(C)C)Cc2ccco2)oc2ccccc12,i,i,i,i,i,x,x,x,x,x,x,
CC(=O)c1ccc(OCCCC(=O)OCc2nnc(-c3ccc(Cl)cc3)o2)cc1,i,i,i,i,i,x,x,x,x,x,x,

# Source: PubChem
